Measurements published in ChEMBL document CHEMBL4002555, “Bioactive Pentacyclic Triterpenoids from the Leaves of Cleistocalyx operculatus” (J Nat Prod, 2016).

Legend:
RAW264.7 [1] = assay: Anti-inflammatory activity in mouse RAW264.7 cells assessed as inhibition of LPS-induced IL-6 production at 2 uM pretreated for 1 hr followed by LPS stimulation measured after 24 hrs by ELISA relative to control; type: functional
Method in brief: (§1)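 LPS-stimulated RAW 264.7 macrophages, with IL-6 and TNF-α production read separately. Test concentrations were 0.4, 2, 10 and 50 μM, and dexamethasone was the reference drug. Results are given as percent inhibition of cytokine production.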

MCF7 = assay: Cytotoxicity against human MCF7 cells after 72 hrs by MTT assay; type: functional, cell-based; conditions: MCF7, 72 h
Method in brief: (§2)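 MTT growth-inhibition assay in human HepG2 hepatocellular, NCI-N87 gastric and MCF-7 breast carcinoma lines, with a doxorubicin positive control. IC50 values are means ± SD from three individual experiments; >10.0 μM was taken as noncytotoxic.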

NCI-N87 = assay: Cytotoxicity against human NCI-N87 cells after 72 hrs by MTT assay; type: functional, cell-based; conditions: NCI-N87, 72 h; method in brief: as §2
HepG2 = assay: Cytotoxicity against human HepG2 cells after 72 hrs by MTT assay; type: functional, cell-based; conditions: HepG2, 72 h; method in brief: as §2
RAW264.7 [2] = assay: Anti-inflammatory activity in mouse RAW264.7 cells assessed as inhibition of LPS-induced IL-6 production at 50 uM pretreated for 1 hr followed by LPS stimulation measured after 24 hrs by ELISA relative to control; type: functional; method in brief: as §1
RAW264.7 [3] = assay: Anti-inflammatory activity in mouse RAW264.7 cells assessed as inhibition of LPS-induced TNF-alpha production at 2 uM pretreated for 1 hr followed by LPS stimulation measured after 24 hrs by ELISA relative to control; type: functional; method in brief: as §1
RAW264.7 [4] = assay: Anti-inflammatory activity in mouse RAW264.7 cells assessed as inhibition of LPS-induced TNF-alpha production at 10 uM pretreated for 1 hr followed by LPS stimulation measured after 24 hrs by ELISA relative to control; type: functional; method in brief: as §1
RAW264.7 [5] = assay: Anti-inflammatory activity in mouse RAW264.7 cells assessed as inhibition of LPS-induced TNF-alpha production at 50 uM pretreated for 1 hr followed by LPS stimulation measured after 24 hrs by ELISA relative to control; type: functional; method in brief: as §1
RAW264.7 [6] = assay: Anti-inflammatory activity in mouse RAW264.7 cells assessed as inhibition of LPS-induced IL-6 production at 10 uM pretreated for 1 hr followed by LPS stimulation measured after 24 hrs by ELISA relative to control; type: functional; method in brief: as §1
[7] = Cytotoxicity against mouse RAW264.7 cells assessed as growth inhibition at 50 uM after 72 hrs by MTT assay relative to control; type: cell-based; conditions: read-out: GI
RAW264.7 [8] = assay: Anti-inflammatory activity in mouse RAW264.7 cells assessed as inhibition of LPS-induced TNF-alpha production at 0.4 uM pretreated for 1 hr followed by LPS stimulation measured after 24 hrs by ELISA relative to control; type: functional; method in brief: as §1
RAW264.7 [9] = assay: Anti-inflammatory activity in mouse RAW264.7 cells assessed as inhibition of LPS-induced IL-6 production at 0.4 uM pretreated for 1 hr followed by LPS stimulation measured after 24 hrs by ELISA relative to control; type: functional; method in brief: as §1
[10] = Cytotoxicity against mouse RAW264.7 cells assessed as growth inhibition at 10 uM after 72 hrs by MTT assay relative to control; type: cell-based; conditions: read-out: GI

Structure (SMILES)	inhibition at 2 µM (RAW264.7 [1])	IC50 (MCF7)	IC50 (NCI-N87)	IC50 (HepG2)	inhibition at 50 µM (RAW264.7 [2])	inhibition at 2 µM (RAW264.7 [3])	inhibition at 10 µM (RAW264.7 [4])	inhibition at 50 µM (RAW264.7 [5])	inhibition at 10 µM (RAW264.7 [6])	inhibition at 72 h, 50 µM [7]	inhibition at 0.4 µM (RAW264.7 [8])	inhibition at 0.4 µM (RAW264.7 [9])	inhibition at 72 h, 10 µM [10]
CC1(C)CC[C@]2(C(=O)O)CC[C@]3(C)C(=C[C@@H](O)[C@@H]4[C@@]5(C)C[C@@H](O)[C@H](O)[C@@](C)(CO)[C@@H]5CC[C@]43C)[C@@H]2C1	68.1%	> 10 µM	> 10 µM	> 10 µM	74.9%	53.7%	57.7%	65.6%	69.9%	< 5%			
COC(=O)[C@]12CCC(C)(C)CC1=C1CC[C@@H]3[C@@]4(C)CC[C@H](O)C(C)(C)[C@@H]4CC[C@@]3(C)[C@]1(C(=O)O)CC2		> 10 µM	5.1 µM	5 µM									
C[C@H]1[C@@H]2[C@H]3CC[C@@H]4[C@@]5(C)CC[C@H](O)C(C)(C)[C@@H]5CC[C@@]4(C)[C@]3(C)CC[C@@]23C[C@@H](O)[C@]1(C)OC3=O	< 50%	> 10 µM	7.3 µM	> 10 µM	< 50%	< 50%	< 50%	< 50%	< 50%		< 50%	< 50%	< 5%
C[C@H]1[C@H](C)CC[C@]2(C(=O)O)CC[C@]3(C)C(=C[C@@H](O)[C@@H]4[C@@]5(C)C[C@@H](O)[C@H](O)[C@@](C)(CO)[C@@H]5CC[C@]43C)[C@H]12	< 50%	> 10 µM	> 10 µM	> 10 µM	< 50%	< 50%	< 50%	< 50%	< 50%		< 50%	< 50%	< 5%
CC1=CC[C@]2(C(=O)O)CC[C@]3(C=O)[C@H](CC[C@@H]4[C@@]5(C)CC[C@H](O)C(C)(C)[C@@H]5CC[C@]43C)[C@H]2[C@@H]1C	19.2%	> 10 µM	> 10 µM	> 10 µM		14.1%	35.9%		53.8%		14.8%	23.6%	< 5%
C=C1CC[C@]2(C(=O)O)CC[C@]3(C)C(=CC[C@@H]4[C@@]5(C)C[C@@H](O)[C@H](O)C(C)(C)[C@@H]5CC[C@]43C)[C@@H]2[C@H]1C	< 50%	> 10 µM	> 10 µM	> 10 µM	< 50%	< 50%	< 50%	< 50%	< 50%		< 50%	< 50%	< 5%
COC(=O)[C@@]12CC[C@]3(C(=O)O)[C@H](CC[C@@H]4[C@@]5(C)CC[C@H](O)C(C)(C)[C@@H]5CC[C@]43C)[C@@H]1[C@@H](C)C(C)=C[C@H]2O	< 50%	> 10 µM	> 10 µM	> 10 µM	< 50%	< 50%	< 50%	< 50%	< 50%		< 50%	< 50%	< 5%
C=C1CC[C@]2(C(=O)O)CC[C@]3(C)C(=C[C@@H](O)[C@@H]4[C@@]5(C)C[C@@H](O)[C@H](O)[C@@](C)(CO)[C@@H]5CC[C@]43C)[C@@H]2[C@H]1C	< 50%	> 10 µM	> 10 µM	> 10 µM	< 50%	< 50%	< 50%	< 50%	< 50%		< 50%	< 50%	< 5%
CC1=CC[C@]2(C(=O)O)CC[C@]3(C)[C@H](CC[C@@H]4[C@@]5(C)CC[C@H](O)C(C)(C)[C@@H]5CC[C@]43C)[C@H]2[C@@H]1C		4.3 µM	2.4 µM	1.9 µM									
C=C1CC[C@]2(C(=O)O)CC[C@]3(C)C(=CC[C@@H]4[C@@]5(C)C[C@@H](O)[C@H](O)[C@@](C)(CO)[C@@H]5CC[C@]43C)[C@@H]2[C@H]1C [ACTINIDIC ACID]	< 50%	> 10 µM	> 10 µM	> 10 µM	< 50%	< 50%	< 50%	< 50%	< 50%		< 50%	< 50%	< 5%
CC1(C)CC[C@]2(C(=O)O)CC[C@]3(C)C(=CC[C@@H]4[C@@]5(C)C[C@@H](O)[C@H](O)[C@@](C)(CO)[C@@H]5CC[C@]43C)[C@@H]2C1 [ARJUNOLIC ACID]	< 50%	> 10 µM	> 10 µM	> 10 µM	< 50%	< 50%	< 50%	< 50%	< 50%		< 50%	< 50%	< 5%
C[C@H]1[C@H](C)CC[C@]2(C(=O)O)CC[C@]3(C)C(=CC[C@@H]4[C@@]5(C)C[C@@H](O)[C@H](O)[C@@](C)(CO)[C@@H]5CC[C@]43C)[C@H]12 [ASIATIC ACID]	< 50%	> 10 µM	> 10 µM	> 10 µM	< 50%	< 50%	< 50%	< 50%	< 50%		< 50%	< 50%	< 5%
C[C@H]1[C@H](C)CC[C@]2(C(=O)O)CC[C@]3(C)C(=CC[C@@H]4[C@@]5(C)C[C@@H](O)[C@H](O)C(C)(C)[C@@H]5CC[C@]43C)[C@H]12 [COROSOLIC ACID]	< 50%	> 10 µM	4.4 µM	> 10 µM	< 50%	< 50%	< 50%	< 50%	< 50%		< 50%	< 50%	< 5%
C[C@@H]1C[C@H]2[C@@H]3CCC4=CC(=O)C=C[C@]4(C)[C@@]3(F)[C@@H](O)C[C@]2(C)[C@@]1(O)C(=O)CO [DEXAMETHASONE]	75.9%				84.9%	71.8%	79.2%	86.1%	80.4%				
COc1cccc2c1C(=O)c1c(O)c3c(c(O)c1C2=O)C[C@@](O)(C(=O)CO)C[C@@H]3O[C@H]1C[C@H](N)[C@H](O)[C@H](C)O1 [DOXORUBICIN]			1.6 µM										
C=C1[C@@H](O)[C@H](O)C[C@]2(C)[C@H]3CC=C4[C@@H]5[C@@H](C)[C@H](C)CC[C@]5(C(=O)O)CC[C@@]4(C)[C@]3(C)CC[C@@H]12 [ILEKUDINOL B]		> 10 µM	9.1 µM	> 10 µM									
CC1(C)CC[C@]2(C(=O)O)CC[C@]3(C)C(=CC[C@@H]4[C@@]5(C)C[C@@H](O)[C@H](O)C(C)(C)[C@@H]5CC[C@]43C)[C@@H]2C1 [MASLINIC ACID]	< 50%	> 10 µM	> 10 µM	> 10 µM	< 50%	< 50%	< 50%	< 50%	< 50%		< 50%	< 50%	< 5%
CC1(C)CC[C@]2(C(=O)O)CC[C@]3(C)C(=CC[C@@H]4[C@@]5(C)CC[C@H](O)C(C)(C)[C@@H]5CC[C@]43C)[C@@H]2C1 [OLEANOLIC_ACID]		> 10 µM	> 10 µM	> 10 µM									
C[C@H]1[C@H](C)CC[C@]2(C(=O)O)CC[C@]3(C)C(=CC[C@@H]4[C@@]5(C)CC[C@H](O)C(C)(C)[C@@H]5CC[C@]43C)[C@H]12 [URSOLIC ACID]		6.6 µM	4.2 µM	> 10 µM									
